Legend:
Leishmania amazonensis = assay: Antileishmanial activity against transgenic Leishmania amazonensis amastigotes infected in CD-1 mouse peritoneal macrophages assessed as beta-lactamase activity after 72 hrs by nitrocefin dye-based spectrophotometric analysis; type: functional, organism-based
Outline: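 Beta-lactamase-expressing promastigotes grown in RPMI 1640 GlutaMAX with HEPES, adenosine, folate, RPMI vitamins, 10% heat-inactivated FBS (pH 6.9); added 5:1 to CD-1 mouse peritoneal macrophages (1 × 10⁵ cells/well) for 24 h at 34 °C, washed twice with HBSS, then exposed to test concentrations for 72 h at 34 °C.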

Leishmania donovani = assay: Antileishmanial activity against Leishmania donovani LV82 promastigotes expressing red fluorescent protein after 72 hrs by flow cytometric analysis; type: functional, organism-based; conditions: LV82, 72 h
[1] = Selectivity index, ratio of IC50 for human HT-29 cells to IC50 for Leishmania amazonensis amastigotes; type: toxicity, cell-based; conditions: HT-29 cells versus Leishmania amazonensis amastigotes, read-out: Ratio IC50
Outline: (§1)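 Selectivity index calculated as HT-29 cytotoxicity IC50 divided by antileishmanial IC50.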

[2] = Selectivity index, ratio of IC50 for human HT-29 cells to IC50 for Leishmania donovani LV82 promastigotes expressing red fluorescent protein; type: toxicity, cell-based; conditions: read-out: Ratio IC50; outline: as §1
HT-29 = assay: Cytotoxicity against human HT-29 cells after 72 hrs by SRB assay; type: cell-based; conditions: HT-29, 72 h
Outline: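 HT-29 cells, 9500 per well, exposed to a range of concentrations in triplicate for 72 h; 10% DMSO in water as carrier/negative control, paclitaxel positive control.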

CC(C)c1cc(C=O)c([C@@]2(C)CCCC(C)(C)[C@@H]2C=O)cc1O
IC50 (Leishmania amazonensis): > 10 µg/mL
IC50 (Leishmania donovani): > 10 µg/mL

CC(C)C1=C(O)C(=O)C2=C(C1=O)[C@@H](O)C[C@H]1C(C)(C)CCC[C@]21C
IC50 (Leishmania amazonensis): > 10 µg/mL
IC50 (Leishmania donovani): > 10 µg/mL

Cc1ccc2c3c1CCCC(C)(C)[C@@]3(O)C(=O)C(C(C)C)=C2
IC50 (Leishmania amazonensis): > 10 µg/mL
IC50 (Leishmania donovani): > 10 µg/mL

Cc1ccc2cc(C(C)C)c(O)c3c2c1CCCC(C)(C)O3
IC50 (Leishmania amazonensis): > 10 µg/mL
IC50 (Leishmania donovani): > 10 µg/mL

CC(C)c1cc2c(cc1O)[C@@]1(C)CCCC(C)(C)[C@@H]1[C@@H](O)C2=O
selectivity ratio [1]: 2.1
selectivity ratio [2]: 1.5
IC50 (Leishmania amazonensis): 17.1 µM
IC50 (Leishmania donovani): 24.6 µM
IC50 (HT-29): 36 µM

COCC(=O)[C@H]1C(C)(C)CCC[C@]1(C)C1=C(O)C(=O)C(C(C)C)=CC1=O
selectivity ratio [1]: 3.2
selectivity ratio [2]: 0.6
IC50 (Leishmania amazonensis): 1.4 µM
IC50 (Leishmania donovani): 6.9 µM
IC50 (HT-29): 4.4 µM

CC(C)c1cc2c(cc1O)[C@@]1(C)CCCC(C)(C)C1=C(O)C2=O
IC50 (Leishmania amazonensis): > 10 µg/mL
IC50 (Leishmania donovani): > 10 µg/mL

CO[C@@H]1C[C@H]2C(C)(C)CCC[C@]2(C)C2=C1C(=O)C(C(C)C)=C(O)C2=O
IC50 (Leishmania amazonensis): > 10 µg/mL
IC50 (Leishmania donovani): > 10 µg/mL

Cc1ccc2c3c1CCCC(C)(C)C3C(=O)C(C(C)C)=C2 (racemic)
IC50 (Leishmania amazonensis): > 10 µg/mL
IC50 (Leishmania donovani): > 10 µg/mL

CC(C)c1cc2c(c(O)c1O)[C@@]1(C)CCCC(C)(C)C1=C(O)C2=O [14-DEOXYCOLEON U]
selectivity ratio [1]: 1
selectivity ratio [2]: < 0.27
IC50 (Leishmania amazonensis): 13 µM
IC50 (Leishmania donovani): > 60 µM
IC50 (HT-29): 13.3 µM

C[C@@H]1[C@H](O)[C@@H](C)/C=C/C=C/C=C/C=C/C=C/C=C/C=C/[C@H](O[C@@H]2O[C@H](C)[C@@H](O)[C@H](N)[C@@H]2O)C[C@@H]2O[C@](O)(C[C@@H](O)C[C@@H](O)[C@H](O)CC[C@@H](O)C[C@@H](O)CC(=O)O[C@H]1C)C[C@H](O)[C@H]2C(=O)O [AMPHOTERICIN B]
IC50 (Leishmania amazonensis): 0.086 µM

CC(C)c1cc2c(cc1O)[C@@]1(C)CCCC(C)(C)[C@@H]1CC2 [FERRUGINOL]
selectivity ratio [1]: 2.5
selectivity ratio [2]: 0.9
IC50 (Leishmania amazonensis): 15.4 µM
IC50 (Leishmania donovani): 45.7 µM
IC50 (HT-29): 39.4 µM

CC(C)C1=C(O)C(=O)C2=C(C1=O)[C@H](O)C[C@H]1C(C)(C)CCC[C@]21C [HORMINONE]
IC50 (Leishmania amazonensis): > 10 µg/mL
IC50 (Leishmania donovani): > 10 µg/mL

CC(C)C1=C(O)C(=O)C2=C(CC[C@H]3C(C)(C)CCC[C@]23C)C1=O [ROYLEANONE]
IC50 (Leishmania amazonensis): > 10 µg/mL
IC50 (Leishmania donovani): > 10 µg/mL

CC(C)c1cc2c(cc1O)[C@@]1(C)CCCC(C)(C)[C@@H]1CC2=O [SUGIOL]
IC50 (Leishmania amazonensis): > 10 µg/mL
IC50 (Leishmania donovani): > 10 µg/mL

CC(C)C1=CC2=CC(=O)[C@H]3C(C)(C)CCC[C@]3(C)C2=C(O)C1=O [TAXODIONE]
selectivity ratio [1]: 0.2
selectivity ratio [2]: 1.6
IC50 (Leishmania amazonensis): 14.3 µM
IC50 (Leishmania donovani): 1.6 µM
IC50 (HT-29): 2.5 µM

Source: ChEMBL document CHEMBL3813634, “Antileishmanial and Cytotoxic Activity of Some Highly Oxidized Abietane Diterpenoids from the Bald Cypress, Taxodium distichum” (J Nat Prod, 2016)
